Laboratory results from ChEMBL document CHEMBL2062460, “Disubstituted thiourea derivatives and their activity on CNS: synthesis and biological evaluation” (Eur J Med Chem, 2012).
Values after ≈ are worked out from the molar mass of the structure shown. Active and inactive are the calls of the source. The rule behind the calls is not given here.

Assays:
Staphylococcus aureus [1] = assay: Antibacterial activity against Staphylococcus aureus ATCC 25923 after 18 hrs by twofold serial agar dilution technique; assay type: functional; settings: ATCC 25923, 18 h
Outline: (§1)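 Twofold serial agar dilution on Mueller–Hinton II agar, following CLSI guidelines. Compounds were dissolved in methanol or DMSO and tested at final agar concentrations of 3.125–400 µg/mL. Final inoculum was 10^4 CFU/mL.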

Staphylococcus aureus [2] = assay: Antibacterial activity against methicillin-resistant Staphylococcus aureus clinical isolate 309/08 after 18 hrs by twofold serial agar dilution technique; assay type: functional; settings: clinical isolate 309/08, 18 h
Outline: (§2)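 Clinical isolates came from patients in Warsaw Medical University Hospitals and were classed as methicillin-susceptible or -resistant. MIC was determined by twofold serial agar dilution on Mueller–Hinton II agar (CLSI), 3.125–400 µg/mL in agar, with compounds in methanol or DMSO. Inoculum was 10^4 CFU/mL and plates were read after 18 h at 35 °C.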

Pseudomonas aeruginosa [3] = assay: Antibacterial activity against Pseudomonas aeruginosa ATCC 27853 at 400 ug/disc after 18 hrs by disc diffusion method; assay type: functional, organism-based
Outline: (§3)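 Disc diffusion per CLSI on Mueller–Hinton II agar; 9 mm paper discs loaded from methanol or DMSO solutions to 400 µg per disc, dried; growth inhibition zone diameter read after 18 h at 35 °C.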

Staphylococcus aureus [4] = assay: Antibacterial activity against Staphylococcus aureus ATCC 6538 at 400 ug/disc after 18 hrs by disc diffusion method; assay type: functional; settings: ATCC 6538, 18 h, read-out: DIZ; outline: as §3
Micrococcus luteus [5] = assay: Antibacterial activity against Micrococcus luteus ATCC 10240 after 18 hrs by twofold serial agar dilution technique; assay type: functional; settings: ATCC 10240, 18 h
Staphylococcus aureus [6] = assay: Antibacterial activity against methicillin-susceptible Staphylococcus aureus clinical isolate 339/09 after 18 hrs by twofold serial agar dilution technique; assay type: functional; settings: clinical isolate 339/09, 18 h; outline: as §2
Candida albicans = assay: Antifungal activity against Candida albicans ATCC 10231 at 400 ug/disc after 18 hrs by disc diffusion method; assay type: functional, organism-based
Outline: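 Yeasts tested by disc diffusion (CLSI) on RPMI agar with 2% glucose; 9 mm paper discs bearing 400 µg compound from methanol or DMSO solution; inhibition zone diameter read after 18 h at 35 °C.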

Staphylococcus aureus [7] = assay: Antibacterial activity against Staphylococcus aureus ATCC 6538 after 18 hrs by twofold serial agar dilution technique; assay type: functional; settings: ATCC 6538, 18 h; outline: as §1
Micrococcus luteus [8] = assay: Antibacterial activity against Micrococcus luteus ATCC 9341 after 18 hrs by twofold serial agar dilution technique; assay type: functional; settings: ATCC 9341, 18 h
[9] = tested on: Staphylococcus epidermidis; assay: Antibacterial activity against methicillin-resistant Staphylococcus epidermidis clinical isolate 342/09 after 18 hrs by twofold serial agar dilution technique; assay type: functional; settings: clinical isolate 342/09, 18 h; outline: as §2
Staphylococcus aureus [10] = assay: Antibacterial activity against methicillin-resistant Staphylococcus aureus clinical isolate 356/09 after 18 hrs by twofold serial agar dilution technique; assay type: functional; settings: clinical isolate 356/09, 18 h; outline: as §2
[11] = tested on: Staphylococcus epidermidis; assay: Antibacterial activity against Staphylococcus epidermidis ATCC 12228 after 18 hrs by twofold serial agar dilution technique; assay type: functional; settings: ATCC 12228, 18 h; outline: as §1
[12] = tested on: Staphylococcus epidermidis; assay: Antibacterial activity against methicillin-resistant Staphylococcus epidermidis clinical isolate 316/08 after 18 hrs by twofold serial agar dilution technique; assay type: functional; settings: clinical isolate 316/08, 18 h; outline: as §2
Bacillus subtilis [13] = assay: Antibacterial activity against Bacillus subtilis ATCC 6633 at 400 ug/disc after 18 hrs by disc diffusion method; assay type: functional; settings: ATCC 6633, 18 h, read-out: DIZ; outline: as §3
Bacillus subtilis [14] = assay: Antibacterial activity against Bacillus subtilis ATCC 6633 after 18 hrs by twofold serial agar dilution technique; assay type: functional; settings: ATCC 6633, 18 h
Staphylococcus aureus [15] = assay: Antibacterial activity against Staphylococcus aureus ATCC 25923 at 400 ug/disc after 18 hrs by disc diffusion method; assay type: functional; settings: ATCC 25923, 18 h, read-out: DIZ; outline: as §3
[16] = tested on: Staphylococcus epidermidis; assay: Antibacterial activity against methicillin-resistant Staphylococcus epidermidis clinical isolate 311/08 after 18 hrs by twofold serial agar dilution technique; assay type: functional; settings: clinical isolate 311/08, 18 h; outline: as §2
Staphylococcus aureus [17] = assay: Antibacterial activity against methicillin-resistant Staphylococcus aureus clinical isolate 307/08 after 18 hrs by twofold serial agar dilution technique; assay type: functional; settings: clinical isolate 307/08, 18 h; outline: as §2
Staphylococcus aureus [18] = assay: Antibacterial activity against methicillin-resistant Staphylococcus aureus clinical isolate 277/08 after 18 hrs by twofold serial agar dilution technique; assay type: functional; settings: clinical isolate 277/08, 18 h; outline: as §2
[19] = tested on: Staphylococcus epidermidis; assay: Antibacterial activity against methicillin-resistant Staphylococcus epidermidis clinical isolate 377/09 after 18 hrs by twofold serial agar dilution technique; assay type: functional; settings: clinical isolate 377/09, 18 h; outline: as §2
Staphylococcus aureus [20] = assay: Antibacterial activity against methicillin-susceptible Staphylococcus aureus clinical isolate 338/08 after 18 hrs by twofold serial agar dilution technique; assay type: functional; settings: clinical isolate 338/08, 18 h; outline: as §2
Bacillus cereus = assay: Antibacterial activity against Bacillus cereus ATCC 11778 at 400 ug/disc after 18 hrs by disc diffusion method; assay type: functional; settings: ATCC 11778, 18 h, read-out: DIZ; outline: as §3
Staphylococcus aureus [21] = assay: Antibacterial activity against methicillin-susceptible Staphylococcus aureus clinical isolate 269/08 after 18 hrs by twofold serial agar dilution technique; assay type: functional; settings: clinical isolate 269/08, 18 h; outline: as §2
Staphylococcus aureus [22] = assay: Antibacterial activity against methicillin-susceptible Staphylococcus aureus clinical isolate 367/09 after 18 hrs by twofold serial agar dilution technique; assay type: functional; settings: clinical isolate 367/09, 18 h; outline: as §2
Staphylococcus aureus [23] = assay: Antibacterial activity against methicillin-resistant Staphylococcus aureus clinical isolate 306/08 after 18 hrs by twofold serial agar dilution technique; assay type: functional; settings: clinical isolate 306/08, 18 h; outline: as §2
[24] = tested on: Staphylococcus epidermidis; assay: Antibacterial activity against methicillin-resistant Staphylococcus epidermidis clinical isolate 341/09 after 18 hrs by twofold serial agar dilution technique; assay type: functional; settings: clinical isolate 341/09, 18 h; outline: as §2
Micrococcus luteus [25] = assay: Antibacterial activity against Micrococcus luteus ATCC 9341 at 400 ug/disc after 18 hrs by disc diffusion method; assay type: functional; settings: ATCC 9341, 18 h, read-out: DIZ; outline: as §3
Staphylococcus aureus [26] = assay: Antibacterial activity against Staphylococcus aureus NCTC 4163 at 400 ug/disc after 18 hrs by disc diffusion method; assay type: functional; settings: NCTC 4163, 18 h, read-out: DIZ; outline: as §3
Pseudomonas aeruginosa [27] = assay: Antibacterial activity against Pseudomonas aeruginosa ATCC 15442 at 400 ug/disc after 18 hrs by disc diffusion method; assay type: functional, organism-based; outline: as §3
[28] = tested on: Staphylococcus epidermidis; assay: Antibacterial activity against methicillin-resistant Staphylococcus epidermidis clinical isolate 340/09 after 18 hrs by twofold serial agar dilution technique; assay type: functional; settings: clinical isolate 340/09, 18 h; outline: as §2
Staphylococcus aureus [29] = assay: Antibacterial activity against methicillin-susceptible Staphylococcus aureus clinical isolate 372/09 after 18 hrs by twofold serial agar dilution technique; assay type: functional; settings: clinical isolate 372/09, 18 h; outline: as §2
[30] = tested on: Bordetella bronchiseptica; assay: Antibacterial activity against Bordetella bronchiseptica ATCC 4617 at 400 ug/disc after 18 hrs by disc diffusion method; assay type: functional, organism-based; outline: as §3
Proteus vulgaris = assay: Antibacterial activity against Proteus vulgaris NCTC 4635 at 400 ug/disc after 18 hrs by disc diffusion method; assay type: functional, organism-based; outline: as §3
Staphylococcus aureus [31] = assay: Antibacterial activity against methicillin-resistant Staphylococcus aureus clinical isolate 376/09 after 18 hrs by twofold serial agar dilution technique; assay type: functional; settings: clinical isolate 376/09, 18 h; outline: as §2
Pseudomonas aeruginosa [32] = assay: Antibacterial activity against Pseudomonas aeruginosa NCTC 6749 at 400 ug/disc after 18 hrs by disc diffusion method; assay type: functional, organism-based; outline: as §3
Enterococcus hirae = assay: Antibacterial activity against Enterococcus hirae ATCC 10541 after 18 hrs by twofold serial agar dilution technique; assay type: functional; settings: ATCC 10541, 18 h
Staphylococcus aureus [33] = assay: Antibacterial activity against Staphylococcus aureus NCTC 4163 after 18 hrs by twofold serial agar dilution technique; assay type: functional; settings: NCTC 4163, 18 h; outline: as §1

Row | Compound | MIC (Staphylococcus aureus [1]) | MIC (Staphylococcus aureus [2]) | diameter of the inhibition zone (DIZ) (Pseudomonas aeruginosa [3]) | zone of inhibition at 400 µg/disc (Staphylococcus aureus [4]) | MIC (Micrococcus luteus [5]) | MIC (Staphylococcus aureus [6]) | diameter of the inhibition zone (DIZ) (Candida albicans) | MIC (Staphylococcus aureus [7]) | MIC (Micrococcus luteus [8]) | MIC [9] | MIC (Staphylococcus aureus [10]) | MIC [11] | MIC [12] | zone of inhibition at 400 µg/disc (Bacillus subtilis [13]) | MIC (Bacillus subtilis [14]) | zone of inhibition at 400 µg/disc (Staphylococcus aureus [15]) | MIC [16] | MIC (Staphylococcus aureus [17]) | MIC (Staphylococcus aureus [18]) | MIC [19] | further results
1 | S=C(Nc1ccc(I)cc1)Nc1nc[nH]n1 | 25 µg/mL (≈ 72.4 µM) | 25 µg/mL (≈ 72.4 µM) | inactive | 12 mm | 12.5 µg/mL (≈ 36.2 µM) | 50 µg/mL (≈ 145 µM) | inactive | 25 µg/mL (≈ 72.4 µM) | 12.5 µg/mL (≈ 36.2 µM) | 25 µg/mL (≈ 72.4 µM) | 50 µg/mL (≈ 145 µM) | 25 µg/mL (≈ 72.4 µM) | 50 µg/mL (≈ 145 µM) | 18 mm | 12.5 µg/mL (≈ 36.2 µM) | 13 mm | 50 µg/mL (≈ 145 µM) | 50 µg/mL (≈ 145 µM) | 25 µg/mL (≈ 72.4 µM) | 25 µg/mL (≈ 72.4 µM) | MIC (Staphylococcus aureus [20]): 50 µg/mL (≈ 145 µM); zone of inhibition at 400 µg/disc (Bacillus cereus): 13 mm; MIC (Staphylococcus aureus [21]): 25 µg/mL (≈ 72.4 µM); MIC (Staphylococcus aureus [22]): 25 µg/mL (≈ 72.4 µM); MIC (Staphylococcus aureus [23]): 50 µg/mL (≈ 145 µM); MIC [24]: 50 µg/mL (≈ 145 µM); zone of inhibition at 400 µg/disc (Micrococcus luteus [25]): 13 mm; zone of inhibition at 400 µg/disc (Staphylococcus aureus [26]): 12 mm; diameter of the inhibition zone (DIZ) (Pseudomonas aeruginosa [27]): inactive; MIC [28]: 25 µg/mL (≈ 72.4 µM); MIC (Staphylococcus aureus [29]): 25 µg/mL (≈ 72.4 µM); diameter of the inhibition zone (DIZ) [30]: inactive; diameter of the inhibition zone (DIZ) (Proteus vulgaris): inactive; MIC (Staphylococcus aureus [31]): 50 µg/mL (≈ 145 µM); diameter of the inhibition zone (DIZ) (Pseudomonas aeruginosa [32]): inactive; MIC (Enterococcus hirae): 400 µg/mL (≈ 1160 µM); MIC (Staphylococcus aureus [33]): 25 µg/mL (≈ 72.4 µM)
2 | S=C(Nc1nc[nH]n1)Nc1ccccc1Br | 50 µg/mL (≈ 168 µM) | 50 µg/mL (≈ 168 µM) | inactive | 12 mm | 6.25 µg/mL (≈ 21 µM) | 50 µg/mL (≈ 168 µM) | inactive | 50 µg/mL (≈ 168 µM) | 6.25 µg/mL (≈ 21 µM) | 50 µg/mL (≈ 168 µM) | 50 µg/mL (≈ 168 µM) | 25 µg/mL (≈ 83.8 µM) | 100 µg/mL (≈ 335 µM) | 17 mm | 12.5 µg/mL (≈ 41.9 µM) | 13 mm | 100 µg/mL (≈ 335 µM) | 50 µg/mL (≈ 168 µM) | 50 µg/mL (≈ 168 µM) | 50 µg/mL (≈ 168 µM) | MIC (Staphylococcus aureus [20]): 50 µg/mL (≈ 168 µM); zone of inhibition at 400 µg/disc (Bacillus cereus): 12 mm; MIC (Staphylococcus aureus [21]): 50 µg/mL (≈ 168 µM); MIC (Staphylococcus aureus [22]): 50 µg/mL (≈ 168 µM); MIC (Staphylococcus aureus [23]): 50 µg/mL (≈ 168 µM); MIC [24]: 100 µg/mL (≈ 335 µM); zone of inhibition at 400 µg/disc (Micrococcus luteus [25]): 16 mm; zone of inhibition at 400 µg/disc (Staphylococcus aureus [26]): 11 mm; diameter of the inhibition zone (DIZ) (Pseudomonas aeruginosa [27]): inactive; MIC [28]: 50 µg/mL (≈ 168 µM); MIC (Staphylococcus aureus [29]): 50 µg/mL (≈ 168 µM); diameter of the inhibition zone (DIZ) [30]: inactive; diameter of the inhibition zone (DIZ) (Proteus vulgaris): inactive; MIC (Staphylococcus aureus [31]): 50 µg/mL (≈ 168 µM); diameter of the inhibition zone (DIZ) (Pseudomonas aeruginosa [32]): inactive; MIC (Enterococcus hirae): 400 µg/mL (≈ 1340 µM); MIC (Staphylococcus aureus [33]): 50 µg/mL (≈ 168 µM)
